Measured values: publication PMC4545688 (Pain, 2015)

Experiments:
[1] = test system: GFP-transfected ACE-1 cells; assay: Prostate cancer cells in vitro growth assay, GFP-transfected ACE-1; type: cell-based, canine; details: for effect on cell growth (sensitivity): three day growth assay in vitro
Summary of the method: (§1)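 Cells were seeded at 3000 cells/well and allowed to adhere overnight at 37°C, 5% CO2. Test compound or staurosporine was prepared as an 8-point, 3-fold DMSO series from a 10 mM stock, giving a final 500-fold dilution of stocks, in triplicate. After 3 days, growth was measured by CellTiter-Glo luminescence, normalised to the DMSO signal (% control), and IC50 was fitted against concentration.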

parental ACE1 cells = assay: Prostate cancer cells in vitro growth assay, parental ACE1; type: cell-based, canine; details: for effect on cell growth (sensitivity): three day growth assay in vitro
Summary of the method: as §1

[2] = test system: CD68+ macrophages and osteoclasts; assay: CD68+ cells in tumor-bearing bone sections; type: in vivo, mouse
Summary of the method: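 Mice received intramedullary femoral injection of GFP+ ACE-1 prostate cancer cells. From day 14 they were given test compound in chow (average 30 mg/kg/day) or control chow ad libitum, n=8/group. At day 65, 20 μm decalcified frozen bone sections were stained with rat anti-mouse CD68 (1:2,000), Cy3 secondary and DAPI. Two 400X confocal images were taken per section from three sections per animal, in GFP+ tumor areas. Blinded counts were made per μm3.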

LNCaP = assay: Prostate cancer cell growth in vitro, LNCaP; type: cell-based; details: data not shown
[3] = ref [4],[16],[19]; cited from earlier work
[4] = Spontaneous guarding and flinching in prostate model of bone cancer; type: in vivo, mouse; details: 30 mg/kg/day in chow from day 14; days 56 and 63; vs vehicle; 2-min observation
PC-3 = assay: Prostate cancer cell growth in vitro, PC-3; type: cell-based; details: data not shown
[5] = test system: Human osteoclast precursors; assay: Osteoclast differentiation assay; type: cell-based; details: six days with CSF-1 and RANKL, up to 10 μM
Summary of the method: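 Human osteoclast precursors were cultured at 37°C, 5% CO2, with CSF-1 (33 ng/mL), RANKL (66 ng/mL) and test compound (up to 10 μM) or 0.2% DMSO for 6 days. After a medium change, cells were incubated 1 more day. Supernatant acid phosphatase (TRAP5b) was read at 405 nm. Results are expressed as percent inhibition relative to vehicle with or without CSF-1, from six independent experiments.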

Rat formalin test = type: in vivo; details: 30 mg/kg PO two hours before subplantar formalin; vs vehicle; p<0.05
Summary of the method: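 SD rats received test compound at 30 mg/kg or vehicle (0.5% HPMC/1% Tween 80/2.5% DMSO) orally, 2 h before subplantar formalin (0.05 mL, 1%). Hind paw licking time was recorded at 5-minute intervals for 30 minutes, covering the acute and inflammatory phases. Data are the average of two independent experiments with six rats per group per trial.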

[6] = test system: ACE-1 prostate cancer cells; assay: Radiographic number of cancer cell colonies and overall tumor burden; type: in vivo, mouse
Summary of the method: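 In the same chow-dosing femoral tumor model, radiographs of tumor-bearing femurs were analysed blind. Images were split into distal and proximal halves and enlarged. Each colony was numbered and traced, defined as a radio-translucent area bounded by radio-opaque woven bone. Colony number per region and total tumor area per femur were recorded, then averaged per treatment group.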

[7] = Radiographic assessment of tumor-induced bone remodeling; type: in vivo, mouse
Summary of the method: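 In the femoral ACE-1 tumor model, compound-formulated chow (average 30 mg/kg/day) or control chow was given ad libitum from day 14 to study end, n=8/group. Radiographs were taken from day 14 and then every 7 days. In blinded analysis, bone lying outside the normal femur diameter (defined from naïve/sham mice) was traced with a mm-calibrated free-form tool. Mean area was calculated per group.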

[8] = three day growth assay, CellTiter-Glo
[9] = 30 mg/kg/day in chow, distal and proximal ends of femur, vs vehicle, p<0.05
[10] = sustained administration 30 mg/kg/day in chow

Structure (SMILES) | effect on cell growth (sensitivity) [1] | effect on cell growth (sensitivity) (parental ACE1 cells) | viability of cancer cells in tumor cell colony ([2]; GFP+ prostate cancer cells in bone sections, day 65) | number of CD68+ cells per tissue volume ([2]; day 65 post-tumor cell injection, chronic treatment, vs vehicle, p<0.05) | effect on prostate cancer cell growth (LNCaP) | crossing of the blood brain barrier [3] | concentration up to which no effect on cell growth (not sensitive) [1, 8] | concentration up to which no effect on cell growth (not sensitive) (parental ACE1 cells; [8]) | time spent guarding tumor-bearing limb [4] | effect on prostate cancer cell growth (PC-3) | osteoclast differentiation (acid phosphatase activity, TRAP5b) [5] | hind paw licking time, acute phase (0–5 minutes) (Rat formalin test) | hind paw licking time, inflammatory phase (10–30 minutes) (Rat formalin test) | number of cancer cell colonies [6, 9] | total tumor burden area [6, 9] | attenuation of disease progression [6, 10] | extra-periosteal bone formation (periosteal reaction area) ([7]; 30 mg/kg/day in chow from day 14, days 14–63, vs vehicle, p<0.05) | overall radio-opacity of tumor-bearing femur ([7]; 30 mg/kg/day in chow, vs prostate cancer + vehicle) | attenuation of tumor-induced bone remodeling [7, 10]
Cn1c(=O)n(-c2ccc(C(C)(C)C#N)cc2)c2c3cc(-c4cnc5ccccc5c4)ccc3ncc21 [BEZ-235, reference compound] | sensitive | sensitive | – | – | – | – | – | – | – | – | – | – | – | – | – | – | – | – | –
FC(F)(F)c1ccc(CNc2ccc(Cc3c[nH]c4ncc(Cl)cc34)cn2)cn1 [PLX3397] | – | did not affect | little effect | significantly reduced | did not affect | does cross the blood brain barrier | > 10 µM | > 10 µM | reduced | did not affect | inhibited | analgesic effects | analgesic effects | significantly reduced | significantly reduced | approximately 50% | significantly reduced | increase | approximately 50%
CN[C@@H]1C[C@H]2O[C@@](C)([C@@H]1OC)n1c3ccccc3c3c4c(c5c6ccccc6n2c5c31)C(=O)NC4 [staurosporine, reference compound] | sensitive | sensitive | – | – | – | – | – | – | – | – | – | – | – | – | – | – | – | – | –
